System: HEK-293T
Test: Multiplex assay against HEK293T
Type: toxicity, cell-based
Details: human
Outline: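 Compound was added to live cells that had been stained at seeding with Hoechst33342, BioTracker Green Microtubule Cytoskeleton Dye, MitoTracker Red and Annexin V Alexa Fluor 680, and imaging followed on a CQ1 microscope at 37°C and 5% CO2. CellPathfinder machine-learning gating divided cells into Hoechst high-intensity objects or normal cells, normal cells into healthy, pyknosed or fragmented nuclei, and pyknosed cells into mitotic or apoptotic. Tubulin, mitochondrial-mass and membrane-permeability phenotypes are per cents of healthy-nucleus cells.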

[1] = 12 h, 1 µM, compound concentration 1 uM, replicate 1
[2] = 12 h, 1 µM, compound concentration 1 uM, replicate 2
[3] = 12 h, 10 µM, compound concentration 10 uM, replicate 1
[4] = 12 h, 10 µM, compound concentration 10 uM, replicate 2
[5] = 24 h, 1 µM, compound concentration 1 uM, replicate 1
[6] = 24 h, 1 µM, compound concentration 1 uM, replicate 2
[7] = 24 h, 10 µM, compound concentration 10 uM, replicate 1
[8] = 24 h, 10 µM, compound concentration 10 uM, replicate 2
[9] = 48 h, 1 µM, compound concentration 1 uM, replicate 1
[10] = 48 h, 1 µM, compound concentration 1 uM, replicate 2
[11] = 48 h, 10 µM, compound concentration 10 uM, replicate 1
[12] = 48 h, 10 µM, compound concentration 10 uM, replicate 2

Structure (SMILES): Nc1nc(CC(=O)Nc2ccc(CCNC[C@H](O)c3ccccc3)cc2)cs1 [MIRABEGRON]
- Population Apoptotic (%) [1]: 22%
- Population Fragmented Nuclei (%) [1]: 5%
- Population Healthy Nuclei (%) [1]: 84%
- Population Hoechst High Intensity Objects (%) [1]: 5%
- Population Membrane Permeable-Phenotype (%) [1]: 0%
- Population Mitochondria Different-Phenotype (%) [1]: 45%
- Population Mitotic Cells (%) [1]: 77%
- Population Normal (%) [1]: 94%
- Population Pyknosed Nuclei (%) [1]: 10%
- Population Tubulin-Different-Phenotype (%) [1]: 19%
- Total Cell Count [1]: 455
- Population Apoptotic (%) [2]: 55%
- Population Fragmented Nuclei (%) [2]: 8%
- Population Healthy Nuclei (%) [2]: 80%
- Population Mitochondria Different-Phenotype (%) [2]: 56%
- Population Mitotic Cells (%) [2]: 44%
- Population Pyknosed Nuclei (%) [2]: 11%
- Total Cell Count [2]: 332
- Population Apoptotic (%) [3]: 32%
- Population Fragmented Nuclei (%) [3]: 5%
- Population Healthy Nuclei (%) [3]: 77%
- Population Hoechst High Intensity Objects (%) [3]: 7%
- Population Membrane Permeable-Phenotype (%) [3]: 0%
- Population Mitochondria Different-Phenotype (%) [3]: 51%
- Population Mitotic Cells (%) [3]: 67%
- Population Normal (%) [3]: 92%
- Population Pyknosed Nuclei (%) [3]: 17%
- Population Tubulin-Different-Phenotype (%) [3]: 41%
- Total Cell Count [3]: 423
- Population Apoptotic (%) [4]: 44%
- Population Fragmented Nuclei (%) [4]: 11%
- Population Healthy Nuclei (%) [4]: 74%
- Population Hoechst High Intensity Objects (%) [4]: 8%
- Population Mitochondria Different-Phenotype (%) [4]: 64%
- Population Mitotic Cells (%) [4]: 56%
- Population Normal (%) [4]: 91%
- Population Pyknosed Nuclei (%) [4]: 14%
- Population Tubulin-Different-Phenotype (%) [4]: 29%
- Total Cell Count [4]: 388
- Population Apoptotic (%) [5]: 28%
- Population Fragmented Nuclei (%) [5]: 10%
- Population Healthy Nuclei (%) [5]: 80%
- Population Hoechst High Intensity Objects (%) [5]: 2%
- Population Membrane Permeable-Phenotype (%) [5]: 0%
- Population Mitochondria Different-Phenotype (%) [5]: 30%
- Population Mitotic Cells (%) [5]: 71%
- Population Normal (%) [5]: 97%
- Population Pyknosed Nuclei (%) [5]: 9%
- Population Tubulin-Different-Phenotype (%) [5]: 14%
- Total Cell Count [5]: 635
- Population Apoptotic (%) [6]: 27%
- Population Fragmented Nuclei (%) [6]: 8%
- Population Healthy Nuclei (%) [6]: 83%
- Population Hoechst High Intensity Objects (%) [6]: 3%
- Population Mitochondria Different-Phenotype (%) [6]: 41%
- Population Mitotic Cells (%) [6]: 72%
- Population Normal (%) [6]: 96%
- Population Pyknosed Nuclei (%) [6]: 7%
- Population Tubulin-Different-Phenotype (%) [6]: 13%
- Total Cell Count [6]: 390
- Population Apoptotic (%) [7]: 31%
- Population Fragmented Nuclei (%) [7]: 8%
- Population Healthy Nuclei (%) [7]: 77%
- Population Hoechst High Intensity Objects (%) [7]: 4%
- Population Membrane Permeable-Phenotype (%) [7]: 0%
- Population Mitochondria Different-Phenotype (%) [7]: 32%
- Population Mitotic Cells (%) [7]: 68%
- Population Normal (%) [7]: 95%
- Population Pyknosed Nuclei (%) [7]: 13%
- Population Tubulin-Different-Phenotype (%) [7]: 23%
- Total Cell Count [7]: 552
- Population Apoptotic (%) [8]: 35%
- Population Fragmented Nuclei (%) [8]: 9%
- Population Healthy Nuclei (%) [8]: 82%
- Population Hoechst High Intensity Objects (%) [8]: 5%
- Population Mitochondria Different-Phenotype (%) [8]: 49%
- Population Mitotic Cells (%) [8]: 64%
- Population Normal (%) [8]: 94%
- Population Pyknosed Nuclei (%) [8]: 7%
- Total Cell Count [8]: 524
- Population Apoptotic (%) [9]: 18%
- Population Fragmented Nuclei (%) [9]: 13%
- Population Healthy Nuclei (%) [9]: 80%
- Population Hoechst High Intensity Objects (%) [9]: 1%
- Population Membrane Permeable-Phenotype (%) [9]: 1%
- Population Mitochondria Different-Phenotype (%) [9]: 14%
- Population Mitotic Cells (%) [9]: 81%
- Population Normal (%) [9]: 98%
- Population Pyknosed Nuclei (%) [9]: 5%
- Population Tubulin-Different-Phenotype (%) [9]: 10%
- Total Cell Count [9]: 1141
- Population Apoptotic (%) [10]: 28%
- Population Fragmented Nuclei (%) [10]: 17%
- Population Healthy Nuclei (%) [10]: 76%
- Population Hoechst High Intensity Objects (%) [10]: 0%
- Population Mitochondria Different-Phenotype (%) [10]: 21%
- Population Mitotic Cells (%) [10]: 71%
- Population Normal (%) [10]: 99%
- Total Cell Count [10]: 662
- Population Apoptotic (%) [11]: 26%
- Population Fragmented Nuclei (%) [11]: 12%
- Population Healthy Nuclei (%) [11]: 78%
- Population Hoechst High Intensity Objects (%) [11]: 3%
- Population Membrane Permeable-Phenotype (%) [11]: 0%
- Population Mitochondria Different-Phenotype (%) [11]: 25%
- Population Mitotic Cells (%) [11]: 73%
- Population Normal (%) [11]: 96%
- Population Pyknosed Nuclei (%) [11]: 8%
- Population Tubulin-Different-Phenotype (%) [11]: 16%
- Total Cell Count [11]: 818
- Population Apoptotic (%) [12]: 28%
- Population Healthy Nuclei (%) [12]: 80%
- Population Hoechst High Intensity Objects (%) [12]: 2%
- Population Mitochondria Different-Phenotype (%) [12]: 30%
- Population Mitotic Cells (%) [12]: 71%
- Population Normal (%) [12]: 97%
- Population Pyknosed Nuclei (%) [12]: 6%
- Population Tubulin-Different-Phenotype (%) [12]: 15%
- Total Cell Count [12]: 750

Structure (SMILES): COc1ccc2c(c1OCc1ccccc1)C[C@@H](C(=O)O)N(C(=O)C(c1ccccc1)c1ccccc1)C2 [OLODANRIGAN]
- Population Apoptotic (%) [1]: 39%
- Population Fragmented Nuclei (%) [1]: 6%
- Population Healthy Nuclei (%) [1]: 82%
- Population Hoechst High Intensity Objects (%) [1]: 7%
- Population Membrane Permeable-Phenotype (%) [1]: 0%
- Population Mitochondria Different-Phenotype (%) [1]: 44%
- Population Mitotic Cells (%) [1]: 60%
- Population Normal (%) [1]: 92%
- Population Pyknosed Nuclei (%) [1]: 11%
- Population Tubulin-Different-Phenotype (%) [1]: 21%
- Total Cell Count [1]: 419
- Population Apoptotic (%) [2]: 43%
- Population Fragmented Nuclei (%) [2]: 7%
- Population Healthy Nuclei (%) [2]: 81%
- Population Mitochondria Different-Phenotype (%) [2]: 48%
- Population Mitotic Cells (%) [2]: 56%
- Population Pyknosed Nuclei (%) [2]: 10%
- Population Tubulin-Different-Phenotype (%) [2]: 17%
- Total Cell Count [2]: 409
- Population Apoptotic (%) [3]: 45%
- Population Fragmented Nuclei (%) [3]: 6%
- Population Healthy Nuclei (%) [3]: 81%
- Population Hoechst High Intensity Objects (%) [3]: 6%
- Population Membrane Permeable-Phenotype (%) [3]: 0%
- Population Mitochondria Different-Phenotype (%) [3]: 42%
- Population Mitotic Cells (%) [3]: 54%
- Population Normal (%) [3]: 93%
- Population Pyknosed Nuclei (%) [3]: 12%
- Population Tubulin-Different-Phenotype (%) [3]: 35%
- Total Cell Count [3]: 389
- Population Apoptotic (%) [4]: 44%
- Population Fragmented Nuclei (%) [4]: 4%
- Population Healthy Nuclei (%) [4]: 83%
- Population Hoechst High Intensity Objects (%) [4]: 3%
- Population Mitochondria Different-Phenotype (%) [4]: 58%
- Population Mitotic Cells (%) [4]: 55%
- Population Normal (%) [4]: 96%
- Population Tubulin-Different-Phenotype (%) [4]: 27%
- Total Cell Count [4]: 368
- Population Apoptotic (%) [5]: 46%
- Population Fragmented Nuclei (%) [5]: 11%
- Population Healthy Nuclei (%) [5]: 78%
- Population Hoechst High Intensity Objects (%) [5]: 3%
- Population Membrane Permeable-Phenotype (%) [5]: 0%
- Population Mitochondria Different-Phenotype (%) [5]: 24%
- Population Mitotic Cells (%) [5]: 53%
- Population Normal (%) [5]: 96%
- Population Pyknosed Nuclei (%) [5]: 10%
- Population Tubulin-Different-Phenotype (%) [5]: 15%
- Total Cell Count [5]: 614
- Population Apoptotic (%) [6]: 19%
- Population Fragmented Nuclei (%) [6]: 10%
- Population Healthy Nuclei (%) [6]: 81%
- Population Hoechst High Intensity Objects (%) [6]: 6%
- Population Membrane Permeable-Phenotype (%) [6]: 1%
- Population Mitochondria Different-Phenotype (%) [6]: 30%
- Population Mitotic Cells (%) [6]: 80%
- Population Normal (%) [6]: 93%
- Population Pyknosed Nuclei (%) [6]: 8%
- Population Tubulin-Different-Phenotype (%) [6]: 14%
- Total Cell Count [6]: 521
- Population Apoptotic (%) [7]: 40%
- Population Fragmented Nuclei (%) [7]: 7%
- Population Healthy Nuclei (%) [7]: 78%
- Population Hoechst High Intensity Objects (%) [7]: 6%
- Population Membrane Permeable-Phenotype (%) [7]: 0%
- Population Mitochondria Different-Phenotype (%) [7]: 34%
- Population Mitotic Cells (%) [7]: 59%
- Population Normal (%) [7]: 93%
- Population Pyknosed Nuclei (%) [7]: 13%
- Population Tubulin-Different-Phenotype (%) [7]: 32%
- Total Cell Count [7]: 456
- Population Apoptotic (%) [8]: 43%
- Population Fragmented Nuclei (%) [8]: 10%
- Population Healthy Nuclei (%) [8]: 79%
- Population Mitochondria Different-Phenotype (%) [8]: 57%
- Population Mitotic Cells (%) [8]: 56%
- Population Pyknosed Nuclei (%) [8]: 9%
- Population Tubulin-Different-Phenotype (%) [8]: 28%
- Total Cell Count [8]: 414
- Population Apoptotic (%) [9]: 26%
- Population Fragmented Nuclei (%) [9]: 13%
- Population Healthy Nuclei (%) [9]: 80%
- Population Hoechst High Intensity Objects (%) [9]: 2%
- Population Membrane Permeable-Phenotype (%) [9]: 0%
- Population Mitochondria Different-Phenotype (%) [9]: 15%
- Population Mitotic Cells (%) [9]: 73%
- Population Normal (%) [9]: 97%
- Population Pyknosed Nuclei (%) [9]: 5%
- Population Tubulin-Different-Phenotype (%) [9]: 11%
- Total Cell Count [9]: 1083
- Population Apoptotic (%) [10]: 22%
- Population Fragmented Nuclei (%) [10]: 15%
- Population Healthy Nuclei (%) [10]: 79%
- Population Mitochondria Different-Phenotype (%) [10]: 18%
- Population Mitotic Cells (%) [10]: 77%
- Population Tubulin-Different-Phenotype (%) [10]: 10%
- Total Cell Count [10]: 818
- Population Apoptotic (%) [11]: 32%
- Population Fragmented Nuclei (%) [11]: 12%
- Population Healthy Nuclei (%) [11]: 78%
- Population Hoechst High Intensity Objects (%) [11]: 5%
- Population Membrane Permeable-Phenotype (%) [11]: 0%
- Population Mitochondria Different-Phenotype (%) [11]: 22%
- Population Mitotic Cells (%) [11]: 67%
- Population Normal (%) [11]: 94%
- Population Pyknosed Nuclei (%) [11]: 8%
- Population Tubulin-Different-Phenotype (%) [11]: 15%
- Total Cell Count [11]: 659
- Population Apoptotic (%) [12]: 39%
- Population Healthy Nuclei (%) [12]: 80%
- Population Hoechst High Intensity Objects (%) [12]: 6%
- Population Mitochondria Different-Phenotype (%) [12]: 32%
- Population Mitotic Cells (%) [12]: 60%
- Population Normal (%) [12]: 93%
- Population Pyknosed Nuclei (%) [12]: 7%
- Population Tubulin-Different-Phenotype (%) [12]: 18%
- Total Cell Count [12]: 534

— ChEMBL document CHEMBL5058577, “EUbOPEN Chemogenomics Library 2 (Multiplex)” (2022)
